Test results published in paper PMC9350900 (ACS chemical neuroscience, 2021).
Where two headings read alike, the source gives them in different places.

Legend:
[1] = Lipophilicity by shake-flask method; type: physicochemical; conditions: 1-octanol
[2] = Dynamic PET imaging in healthy rats; type: in vivo, rat
Summary of the method: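 Two healthy Sprague-Dawley rats, 3 months old (male 358 g, female 241 g), injected i.v. with 15.5 and 16.5 MBq of the [18F] tracer (Am 19 and 8 GBq/μmol). 120-min dynamic PET/MRI in 39 frames, FBP with Hann filter. Decay-corrected, without attenuation or scatter correction. Whole-brain TAC from MR template atlas; SUV normalised to injected activity and body weight.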

[3] = Baseline dynamic PET imaging in non-human primate; type: in vivo, rhesus monkey (Macaca mulatta); conditions: rhesus monkey, i.v. 185 MBq
Summary of the method: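 Rhesus monkey sedated with ketamine (15 mg/kg i.m.) plus glycopyrrolate (0.01 mg/kg i.m.), intubated, and kept under isoflurane (0.5–2.0%) in 40% oxygen/air. CT scan for attenuation correction. The [18F] tracer (185 MBq, <1.0 microgram mass) was given as a slow i.v. bolus (~20 s) with saline flush. Dynamic 90-min scan in 27 frames, FBP-reconstructed with full corrections. Whole-brain ROI time-activity curve in SUV.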

[4] = Dynamic PET imaging in wild-type mice; type: in vivo, mouse; conditions: wt male mice
Summary of the method: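 Three male C57BL/6 mice (7.5 months, 29–32 g) given an i.v. bolus of the [18F] tracer (9.1 ± 1.1 MBq; Am 18 ± 10 GBq/μmol). 60-min dynamic PET/MRI in 33 frames, FBP reconstruction. Decay-corrected, no attenuation or scatter correction. Whole-brain TAC via MR template atlas; SUV = regional radioactivity normalised to injected activity and body weight.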

[5] = Radiometabolite analysis of blood samples in non-human primate; type: in vivo, rhesus monkey (Macaca mulatta); conditions: rhesus monkey blood, 10 min
Summary of the method: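 Anesthetised rhesus monkey given 185 MBq of the [18F] tracer as an i.v. bolus. Venous blood (~3 mL) drawn via saphenous catheter at 2, 10, 30, 45 and 90 min post-injection. Samples analysed by radio-HPLC for radiolabelled metabolites and the time-varying fraction of unmetabolized parent tracer.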

[6] = system: 93 CNS receptors and enzymes, including MAO-A and MAO-B; test: Off-target selectivity screen; type: binding; conditions: 93 proteins including MAO-A and MAO-B, 1.0 μM
P-glycoprotein = P-glycoprotein (Homo sapiens, UniProt P08183); conditions: MDCK-MDR1
Chain of P-glycoprotein (P08183 whole entry): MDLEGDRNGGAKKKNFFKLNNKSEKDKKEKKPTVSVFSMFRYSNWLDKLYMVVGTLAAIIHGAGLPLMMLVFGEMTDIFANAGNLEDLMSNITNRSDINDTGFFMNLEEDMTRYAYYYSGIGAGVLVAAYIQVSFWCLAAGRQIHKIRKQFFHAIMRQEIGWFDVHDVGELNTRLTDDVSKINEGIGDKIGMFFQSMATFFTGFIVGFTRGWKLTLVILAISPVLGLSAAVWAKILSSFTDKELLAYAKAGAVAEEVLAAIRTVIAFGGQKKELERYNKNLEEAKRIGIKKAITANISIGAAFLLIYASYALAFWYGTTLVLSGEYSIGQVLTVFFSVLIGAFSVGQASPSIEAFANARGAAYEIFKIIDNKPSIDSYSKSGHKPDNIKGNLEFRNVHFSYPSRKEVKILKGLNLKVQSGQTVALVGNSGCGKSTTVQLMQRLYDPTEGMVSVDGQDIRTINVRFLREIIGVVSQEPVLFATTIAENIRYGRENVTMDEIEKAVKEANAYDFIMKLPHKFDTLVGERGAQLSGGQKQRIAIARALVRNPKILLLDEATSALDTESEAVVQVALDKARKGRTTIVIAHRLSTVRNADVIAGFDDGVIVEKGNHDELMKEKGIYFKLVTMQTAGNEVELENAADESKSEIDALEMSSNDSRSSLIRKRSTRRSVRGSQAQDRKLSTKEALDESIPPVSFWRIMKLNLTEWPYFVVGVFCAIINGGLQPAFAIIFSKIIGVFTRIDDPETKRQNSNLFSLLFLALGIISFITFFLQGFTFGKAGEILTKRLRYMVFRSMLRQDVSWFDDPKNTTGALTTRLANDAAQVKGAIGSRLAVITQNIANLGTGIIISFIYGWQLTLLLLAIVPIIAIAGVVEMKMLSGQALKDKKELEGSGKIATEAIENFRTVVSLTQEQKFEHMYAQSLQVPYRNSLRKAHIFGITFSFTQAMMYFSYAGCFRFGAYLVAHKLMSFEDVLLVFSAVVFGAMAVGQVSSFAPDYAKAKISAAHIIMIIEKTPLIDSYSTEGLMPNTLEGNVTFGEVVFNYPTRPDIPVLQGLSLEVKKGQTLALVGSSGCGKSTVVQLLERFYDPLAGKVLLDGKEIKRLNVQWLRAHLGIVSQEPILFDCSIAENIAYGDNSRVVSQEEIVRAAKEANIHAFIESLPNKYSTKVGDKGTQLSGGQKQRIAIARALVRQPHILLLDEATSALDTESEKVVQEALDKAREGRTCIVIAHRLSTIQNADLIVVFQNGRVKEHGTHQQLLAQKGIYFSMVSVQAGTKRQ

[7] = rat
[8] = human
[9] = type: in vitro ADME; conditions: rat
[10] = type: in vitro ADME; conditions: human
[11] = molecular target: T1, melatonin binding site (MT3 (ML2)) on quinone dehydrogenase 2 (Mesocricetus auratus, UniProt A0ABM2YAB8); test: Off-target selectivity screen; conditions: 1.0 μM, specific radioligand
T1 sequence (A0ABM2YAB8 1-231): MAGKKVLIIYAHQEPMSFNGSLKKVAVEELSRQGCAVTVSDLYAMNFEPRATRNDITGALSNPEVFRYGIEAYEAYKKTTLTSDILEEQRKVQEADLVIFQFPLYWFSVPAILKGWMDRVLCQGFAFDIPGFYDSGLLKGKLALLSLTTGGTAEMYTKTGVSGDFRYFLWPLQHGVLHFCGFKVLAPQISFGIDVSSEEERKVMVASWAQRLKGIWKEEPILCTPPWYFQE

Compound	logD7.4 [1]	maximum radioactivity in whole brain ([2]; i.v. 15.5 and 16.5 MBq) [SUV]	whole brain radioactivity after 30 min ([2]; i.v., after 30 min)	peak brain activity [3] [SUV]	time to peak brain activity [3] [min]	brain activity after 25 min ([3]; after 25 min)	maximum radioactivity in whole brain ([4]; i.v. bolus 9.1 ± 1.1 MBq) [SUV]	whole brain radioactivity after 30 min ([4]; i.v., after 30 min)	fraction of unmetabolized parent [5] [%]	affinity for off-targets [6]	efflux ratio (B-A/A-B) (P-glycoprotein)	free fraction in blood plasma [7] [%]	free fraction in blood plasma [8] [%]	stability in liver microsomes [9] [mL/min/kg]	stability in liver microsomes [10] [mL/min/kg]	interaction with off-target [11]
OCC1CCN(c2ccc(-c3cc4cc(O)ccc4[nH]3)c([18F])n2)CC1 [[^18F]CBD-2115]	2.99 ± 0.15	0.5	below 0.1 SUV	0.65	≤ 2	below 0.2 SUV	0.66	below 0.1 SUV	45							
OCC1CCN(c2ccc(-c3cc4cc(O)ccc4[nH]3)c(F)n2)CC1 [CBD-2115]										no significant affinity	0.98	2.85	2.70	63.84	8.56	specific interaction
